Results taken from ChEMBL document CHEMBL5316295, “Systematic Design of Adenosine Analogs as Inhibitors of a Clostridioides difficile-Specific DNA Adenine Methyltransferase Required for Normal Sporulation and Persistence” (J Med Chem, 2023).
Activity calls are given as the source filed them. No cut-off for these calls is given here.

molecular target: mRNA (2'-O-methyladenosine-N(6)-)-methyltransferase (Homo sapiens) (UniProt Q9H4Z3); test: Inhibition of human PCIF1 using m7GpppAmG as substrate and SAM as cosubstrate at 10 uM incubated for 15 mins; conditions: not given
Method in brief: (§1)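 Enzyme 0.1 μM with 5 μM RNA, 30 μM SAM and 10 μM inhibitor at ~22 °C in 50 mM Tris–HCl pH 7.5, 100 mM NaCl, 1 mM DTT, 0.25% DMSO. PCIF1 run 15 min with capped RNA; MettL5-Trm112 run 1 h with ssRNA.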

Sequence of mRNA (2'-O-methyladenosine-N(6)-)-methyltransferase (Homo sapiens) (Q9H4Z3 whole entry): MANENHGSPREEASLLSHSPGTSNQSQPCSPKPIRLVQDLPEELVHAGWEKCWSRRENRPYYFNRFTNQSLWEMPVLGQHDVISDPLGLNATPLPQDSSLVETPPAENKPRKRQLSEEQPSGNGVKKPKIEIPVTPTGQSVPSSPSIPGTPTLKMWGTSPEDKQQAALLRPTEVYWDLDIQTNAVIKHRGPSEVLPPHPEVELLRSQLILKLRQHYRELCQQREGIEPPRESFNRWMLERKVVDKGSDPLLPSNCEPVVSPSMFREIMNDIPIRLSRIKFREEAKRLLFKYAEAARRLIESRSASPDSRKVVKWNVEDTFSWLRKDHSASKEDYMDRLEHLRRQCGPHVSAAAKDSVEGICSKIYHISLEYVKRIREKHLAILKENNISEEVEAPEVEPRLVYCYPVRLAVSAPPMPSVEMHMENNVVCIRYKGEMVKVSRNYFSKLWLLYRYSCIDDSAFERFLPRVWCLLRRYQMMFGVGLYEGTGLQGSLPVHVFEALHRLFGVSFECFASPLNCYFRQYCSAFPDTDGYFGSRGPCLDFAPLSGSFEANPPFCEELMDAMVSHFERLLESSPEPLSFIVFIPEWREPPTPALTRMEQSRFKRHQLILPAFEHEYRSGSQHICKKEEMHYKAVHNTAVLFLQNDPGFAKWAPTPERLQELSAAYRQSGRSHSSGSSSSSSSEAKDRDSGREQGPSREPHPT

**Q.** Which inhibition does the source give for `CC(C)(C)OC(=O)N1CCC(CCNc2ncnc3c2ncn3[C@@H]2O[C@H](CO)[C@@H](O)[C@H]2O)CC1` here?
**A.** inactive

**Q.** With `OC[C@H]1O[C@@H](n2cnc3c(NCCCc4ccc(O)cc4)ncnc32)[C@H](O)[C@@H]1O` as the compound, how does the inhibition read?
**A.** inactive

**Q.** With `CC(C)(C)OC(=O)N1CCC(CCCNc2ncnc3c2ncn3[C@@H]2O[C@H](CO)[C@@H](O)[C@H]2O)CC1` as the compound, how does the inhibition read?
**A.** inactive

molecular target: METTL5-TRM112 (Homo sapiens) (UniProt Q9UI30+Q9NRN9); test: Inhibition of human METTL5/TRM112 using 5'-UCG UAA CAA GGU UU-3' as substrate and SAM as cosubstrate at 10 uM incubated for 1 hr; format: protein-complex assay; conditions: not given; method in brief: as §1

**Q.** Which inhibition does the source give for `CC(C)(C)OC(=O)N1CCC(CCNc2ncnc3c2ncn3[C@@H]2O[C@H](CO)[C@@H](O)[C@H]2O)CC1` here?
**A.** inactive

**Q.** With `OC[C@H]1O[C@@H](n2cnc3c(NCCCc4ccc(O)cc4)ncnc32)[C@H](O)[C@@H]1O` as the compound, how does the inhibition read?
**A.** inactive

**Q.** Which inhibition does the source give for `CC(C)(C)OC(=O)N1CCC(CCCNc2ncnc3c2ncn3[C@@H]2O[C@H](CO)[C@@H](O)[C@H]2O)CC1` here?
**A.** inactive

molecular target: Histone-lysine N-methyltransferase EZH2 (Homo sapiens) (UniProt Q15910); test: Inhibition of EZH2 (unknown origin) using chicken core histone as substrate and 3H-SAM as cosubstrate at 10 uM pretreated with compound for 20 mins in presence of chicken core histone followed by cosubstrate addition and measured after 1 hr; conditions: time 80.0 min
Method in brief: (§2)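 Enzymes (DOT1L 1 nM; EZH2, G9a, PRMT1 5 nM) mixed with substrate (0.05 mg/mL oligonucleosomes for DOT1L; 0.05 mg/mL core histone for EZH2; 5 μM H3 1–21 peptide for G9a; 5 μM H4 for PRMT1). Compound (10 μM) added for 20 min at room temperature, then 1 μM ³H-SAM for 1 h at 30 °C; filter-paper read-out. Triplicates, mean ± SD.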

Sequence of Histone-lysine N-methyltransferase EZH2 (Homo sapiens) (Q15910 whole entry, looked up): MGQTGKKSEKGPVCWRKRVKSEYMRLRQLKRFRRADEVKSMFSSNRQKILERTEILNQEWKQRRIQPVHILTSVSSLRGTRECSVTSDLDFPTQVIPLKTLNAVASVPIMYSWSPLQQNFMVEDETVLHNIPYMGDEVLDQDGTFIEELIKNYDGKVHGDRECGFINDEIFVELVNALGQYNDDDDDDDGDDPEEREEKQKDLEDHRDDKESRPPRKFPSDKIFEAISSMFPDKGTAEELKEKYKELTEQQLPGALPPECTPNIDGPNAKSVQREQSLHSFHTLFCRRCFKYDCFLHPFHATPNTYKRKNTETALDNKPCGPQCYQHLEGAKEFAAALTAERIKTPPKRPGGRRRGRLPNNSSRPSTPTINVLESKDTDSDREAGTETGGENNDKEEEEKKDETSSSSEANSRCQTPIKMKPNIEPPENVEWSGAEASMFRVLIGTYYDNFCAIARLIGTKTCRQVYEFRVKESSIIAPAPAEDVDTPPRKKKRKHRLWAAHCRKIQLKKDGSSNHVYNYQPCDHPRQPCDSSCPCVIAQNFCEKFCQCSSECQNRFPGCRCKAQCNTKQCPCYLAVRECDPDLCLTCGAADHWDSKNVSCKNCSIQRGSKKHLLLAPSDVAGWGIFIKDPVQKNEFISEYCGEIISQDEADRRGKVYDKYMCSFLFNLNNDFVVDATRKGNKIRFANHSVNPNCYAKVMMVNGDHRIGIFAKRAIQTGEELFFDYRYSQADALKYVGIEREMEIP

**Q.** With `CC(C)(C)OC(=O)N1CCC(CCNc2ncnc3c2ncn3[C@@H]2O[C@H](CO)[C@@H](O)[C@H]2O)CC1` as the compound, how does the inhibition read?
**A.** inactive

**Q.** With `OC[C@H]1O[C@@H](n2cnc3c(NCCCc4ccc(O)cc4)ncnc32)[C@H](O)[C@@H]1O` as the compound, how does the inhibition read?
**A.** inactive

**Q.** With `CC(C)(C)OC(=O)N1CCC(CCCNc2ncnc3c2ncn3[C@@H]2O[C@H](CO)[C@@H](O)[C@H]2O)CC1` as the compound, how does the inhibition read?
**A.** inactive

molecular target: METTL3/METTL14 (Homo sapiens) (UniProt Q86U44+Q9HCE5); test: Inhibition of human METTL3/METTL14 using 5'-AAC AGA AUG GGA CUG UUC-3' as substrate and SAM as cosubstrate at 10 uM incubated for 15 mins; format: protein-complex assay; conditions: not given
Method in brief: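 Under CamA conditions (100 mM NaCl) the assay ran 15 min with 10 μM inhibitor. An alternative condition used 0.1 μM enzyme, 10 μM ssRNA, 20 μM SAM in 50 mM HEPES pH 7.5, 5 mM NaCl, 1 mM DTT, 0.25% DMSO for 10 min.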

**Q.** With `CC(C)(C)OC(=O)N1CCC(CCNc2ncnc3c2ncn3[C@@H]2O[C@H](CO)[C@@H](O)[C@H]2O)CC1` as the compound, how does the inhibition read?
**A.** inactive

**Q.** With `OC[C@H]1O[C@@H](n2cnc3c(NCCCc4ccc(O)cc4)ncnc32)[C@H](O)[C@@H]1O` as the compound, how does the inhibition read?
**A.** inactive

**Q.** Which inhibition does the source give for `CC(C)(C)OC(=O)N1CCC(CCCNc2ncnc3c2ncn3[C@@H]2O[C@H](CO)[C@@H](O)[C@H]2O)CC1` here?
**A.** inactive

molecular target: not listed separately; test: Inhibition of Clostridioides difficile-specific DNA adenine methyltransferase mediated methylation using 5'-CGA TTC AAA AAG TCC CAA G-3' and 3'-GCT AAG TTT TTC AGG GTT C-5' as substrate and SAM as cosubstrate preincubated for 5 mins followed by substrate and cosubstrate addition and measured after 3 mins by MTase glo assay; conditions: not given

**Q.** With `CC(C)(C)OC(=O)N1CCC(CCNc2ncnc3c2ncn3[C@@H]2O[C@H](CO)[C@@H](O)[C@H]2O)CC1` as the compound, how does the IC50 read?
**A.** 710 nM

**Q.** With `OC[C@H]1O[C@@H](n2cnc3c(NCCCc4ccc(O)cc4)ncnc32)[C@H](O)[C@@H]1O` as the compound, how does the IC50 read?
**A.** 510 nM

**Q.** For `CC(C)(C)OC(=O)N1CCC(CCCNc2ncnc3c2ncn3[C@@H]2O[C@H](CO)[C@@H](O)[C@H]2O)CC1`, which IC50 is on record?
**A.** 390 nM

molecular target: DNMT3A-DNMT3L (Mus musculus) (UniProt O88508+Q9CWR8); test: Inhibition of mouse DNMT3A/DNMT3L using 5'-G CATGCGTTCTAATTAGAAUGCATG-3' and 3'-GTA CGS AAG ATT AAT CTT GCG TAC G-5' as substrate and SAM as cosubstrate at 10 uM incubated for 1 hr; format: protein-complex assay; conditions: not given
Method in brief: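 Dnmt3a-3L (0.5 μM) with 5 μM dsDNA, 25 μM SAM and 10 μM inhibitor in 20 mM Tris pH 7.5, 40 mM NaCl, 4 mM DTT, 20% glycerol, run 1 h at 37 °C.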

Sequence of DNMT3A-DNMT3L (Mus musculus) (Q9CWR8 whole entry, looked up, other chains not shown): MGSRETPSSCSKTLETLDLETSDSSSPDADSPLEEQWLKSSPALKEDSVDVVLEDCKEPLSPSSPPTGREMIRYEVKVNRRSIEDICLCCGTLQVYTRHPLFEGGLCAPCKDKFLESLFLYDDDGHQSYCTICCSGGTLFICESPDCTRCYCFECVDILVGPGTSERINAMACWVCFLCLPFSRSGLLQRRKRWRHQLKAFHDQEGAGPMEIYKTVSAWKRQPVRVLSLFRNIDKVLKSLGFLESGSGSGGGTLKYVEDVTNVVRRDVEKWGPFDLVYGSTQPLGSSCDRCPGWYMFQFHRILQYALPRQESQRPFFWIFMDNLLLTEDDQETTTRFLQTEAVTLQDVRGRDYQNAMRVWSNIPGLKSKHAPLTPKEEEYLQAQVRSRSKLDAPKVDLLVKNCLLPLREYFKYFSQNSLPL

**Q.** With `CC(C)(C)OC(=O)N1CCC(CCNc2ncnc3c2ncn3[C@@H]2O[C@H](CO)[C@@H](O)[C@H]2O)CC1` as the compound, how does the inhibition read?
**A.** inactive

**Q.** Which inhibition does the source give for `OC[C@H]1O[C@@H](n2cnc3c(NCCCc4ccc(O)cc4)ncnc32)[C@H](O)[C@@H]1O` here?
**A.** inactive

**Q.** With `CC(C)(C)OC(=O)N1CCC(CCCNc2ncnc3c2ncn3[C@@H]2O[C@H](CO)[C@@H](O)[C@H]2O)CC1` as the compound, how does the inhibition read?
**A.** inactive

molecular target: T1, DNA adenine methylase (Escherichia coli K-12) (UniProt P0AEE8); test: Inhibition of Escherichia coli Dam using 5'-CCG CGG ATC CTG CT-3' and 3'-GGC GCC TAG GAC GA-5' as substrate and SAM as cosubstrate at 10 uM incubated for 5 mins; conditions: not given
T1 sequence (whole entry): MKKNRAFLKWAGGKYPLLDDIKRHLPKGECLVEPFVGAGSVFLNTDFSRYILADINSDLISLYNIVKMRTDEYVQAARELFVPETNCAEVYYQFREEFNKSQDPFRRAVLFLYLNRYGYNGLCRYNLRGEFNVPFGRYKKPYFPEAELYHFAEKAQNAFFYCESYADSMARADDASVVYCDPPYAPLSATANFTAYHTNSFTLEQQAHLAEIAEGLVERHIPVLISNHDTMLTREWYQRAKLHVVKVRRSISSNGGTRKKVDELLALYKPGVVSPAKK
Method in brief: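 Conditions were enzyme 0.1 μM, DNA 5 μM, SAM 30 μM, inhibitor 10 μM, at ~22 °C in 50 mM Tris–HCl pH 7.5, 100 mM NaCl, 1 mM DTT, 0.25% DMSO, run 5 min. Substrate and SAM levels were above K_M.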

**Q.** With `CC(C)(C)OC(=O)N1CCC(CCNc2ncnc3c2ncn3[C@@H]2O[C@H](CO)[C@@H](O)[C@H]2O)CC1` as the compound, how does the inhibition read?
**A.** inactive

**Q.** Which inhibition does the source give for `OC[C@H]1O[C@@H](n2cnc3c(NCCCc4ccc(O)cc4)ncnc32)[C@H](O)[C@@H]1O` here?
**A.** inactive

**Q.** Which inhibition does the source give for `CC(C)(C)OC(=O)N1CCC(CCCNc2ncnc3c2ncn3[C@@H]2O[C@H](CO)[C@@H](O)[C@H]2O)CC1` here?
**A.** inactive

molecular target: DNA (cytosine-5)-methyltransferase 1 (Homo sapiens) (UniProt P26358); test: Inhibition of human DNMT1 (351 to 1600 residues) using 5'-CCT GCG GAG GCT MGT CAT GA-3' and 3'-GGACGCCTCCGAGCAGTACT-5' as substrate and SAM as cosubstrate at 10 uM incubated for 1 hr; conditions: not given
Method in brief: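 DNMT1 (0.1 μM) with 1 μM hemimethylated dsDNA, 5.5 μM SAM and 10 μM inhibitor in 50 mM Tris pH 7.5, 1 mM EDTA, run 1 h at 37 °C.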

Sequence of DNA (cytosine-5)-methyltransferase 1 (Homo sapiens) (P26358 whole entry, the tested form may be a part): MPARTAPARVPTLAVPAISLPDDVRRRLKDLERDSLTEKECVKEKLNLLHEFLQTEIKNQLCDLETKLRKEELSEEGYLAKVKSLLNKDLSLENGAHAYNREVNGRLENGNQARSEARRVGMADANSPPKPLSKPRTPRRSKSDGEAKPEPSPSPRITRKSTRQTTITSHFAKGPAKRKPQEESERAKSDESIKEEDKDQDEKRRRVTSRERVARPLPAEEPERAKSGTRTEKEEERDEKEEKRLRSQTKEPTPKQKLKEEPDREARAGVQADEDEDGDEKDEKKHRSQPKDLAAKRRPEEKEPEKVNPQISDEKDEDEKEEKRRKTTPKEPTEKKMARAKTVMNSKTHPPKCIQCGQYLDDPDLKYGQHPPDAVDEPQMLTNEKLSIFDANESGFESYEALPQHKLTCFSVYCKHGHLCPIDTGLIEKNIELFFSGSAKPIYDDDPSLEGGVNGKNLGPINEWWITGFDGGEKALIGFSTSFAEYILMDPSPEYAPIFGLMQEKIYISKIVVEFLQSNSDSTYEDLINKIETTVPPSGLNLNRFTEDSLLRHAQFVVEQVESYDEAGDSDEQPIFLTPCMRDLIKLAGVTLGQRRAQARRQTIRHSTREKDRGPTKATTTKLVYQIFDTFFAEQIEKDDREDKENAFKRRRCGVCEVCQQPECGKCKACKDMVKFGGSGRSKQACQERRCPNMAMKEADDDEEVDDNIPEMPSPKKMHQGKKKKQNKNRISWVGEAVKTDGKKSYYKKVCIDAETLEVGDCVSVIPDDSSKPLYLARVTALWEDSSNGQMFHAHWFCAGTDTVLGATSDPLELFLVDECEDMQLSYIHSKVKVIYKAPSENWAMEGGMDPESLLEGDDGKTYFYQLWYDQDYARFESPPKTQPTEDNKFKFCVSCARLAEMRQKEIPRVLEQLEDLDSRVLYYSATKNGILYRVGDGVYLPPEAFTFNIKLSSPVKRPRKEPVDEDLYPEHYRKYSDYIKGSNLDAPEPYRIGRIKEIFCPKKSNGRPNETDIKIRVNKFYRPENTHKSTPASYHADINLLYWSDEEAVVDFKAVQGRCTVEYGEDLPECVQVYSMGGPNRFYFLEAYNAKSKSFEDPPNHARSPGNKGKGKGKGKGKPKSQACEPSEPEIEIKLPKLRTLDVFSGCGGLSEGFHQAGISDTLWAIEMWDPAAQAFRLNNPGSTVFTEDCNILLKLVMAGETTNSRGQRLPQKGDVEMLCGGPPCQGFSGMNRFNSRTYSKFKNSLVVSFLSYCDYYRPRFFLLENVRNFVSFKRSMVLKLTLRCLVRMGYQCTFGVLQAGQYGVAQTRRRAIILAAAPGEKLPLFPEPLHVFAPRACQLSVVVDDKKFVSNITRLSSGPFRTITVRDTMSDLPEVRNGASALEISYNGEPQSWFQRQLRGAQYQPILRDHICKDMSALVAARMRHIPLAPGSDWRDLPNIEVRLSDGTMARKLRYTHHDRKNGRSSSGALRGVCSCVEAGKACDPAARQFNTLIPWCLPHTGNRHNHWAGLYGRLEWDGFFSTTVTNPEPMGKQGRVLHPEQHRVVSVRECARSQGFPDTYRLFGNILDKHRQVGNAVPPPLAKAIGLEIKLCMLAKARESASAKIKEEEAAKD

**Q.** Which inhibition does the source give for `CC(C)(C)OC(=O)N1CCC(CCNc2ncnc3c2ncn3[C@@H]2O[C@H](CO)[C@@H](O)[C@H]2O)CC1` here?
**A.** inactive

**Q.** For `OC[C@H]1O[C@@H](n2cnc3c(NCCCc4ccc(O)cc4)ncnc32)[C@H](O)[C@@H]1O`, which inhibition is on record?
**A.** inactive

**Q.** For `CC(C)(C)OC(=O)N1CCC(CCCNc2ncnc3c2ncn3[C@@H]2O[C@H](CO)[C@@H](O)[C@H]2O)CC1`, which inhibition is on record?
**A.** inactive

molecular target: Histone-lysine N-methyltransferase, H3 lysine-79 specific (Homo sapiens) (UniProt Q8TEK3); test: Inhibition of human DOT1L using oligonucleosome as substrate and 3H-SAM as cosubstrate at 10 uM pretreated with compound for 20 mins in presence of oligonucleosome followed by cosubstrate addition and measured after 1 hr; conditions: time 80.0 min; method in brief: as §2
Sequence (Q8TEK3 whole entry, looked up): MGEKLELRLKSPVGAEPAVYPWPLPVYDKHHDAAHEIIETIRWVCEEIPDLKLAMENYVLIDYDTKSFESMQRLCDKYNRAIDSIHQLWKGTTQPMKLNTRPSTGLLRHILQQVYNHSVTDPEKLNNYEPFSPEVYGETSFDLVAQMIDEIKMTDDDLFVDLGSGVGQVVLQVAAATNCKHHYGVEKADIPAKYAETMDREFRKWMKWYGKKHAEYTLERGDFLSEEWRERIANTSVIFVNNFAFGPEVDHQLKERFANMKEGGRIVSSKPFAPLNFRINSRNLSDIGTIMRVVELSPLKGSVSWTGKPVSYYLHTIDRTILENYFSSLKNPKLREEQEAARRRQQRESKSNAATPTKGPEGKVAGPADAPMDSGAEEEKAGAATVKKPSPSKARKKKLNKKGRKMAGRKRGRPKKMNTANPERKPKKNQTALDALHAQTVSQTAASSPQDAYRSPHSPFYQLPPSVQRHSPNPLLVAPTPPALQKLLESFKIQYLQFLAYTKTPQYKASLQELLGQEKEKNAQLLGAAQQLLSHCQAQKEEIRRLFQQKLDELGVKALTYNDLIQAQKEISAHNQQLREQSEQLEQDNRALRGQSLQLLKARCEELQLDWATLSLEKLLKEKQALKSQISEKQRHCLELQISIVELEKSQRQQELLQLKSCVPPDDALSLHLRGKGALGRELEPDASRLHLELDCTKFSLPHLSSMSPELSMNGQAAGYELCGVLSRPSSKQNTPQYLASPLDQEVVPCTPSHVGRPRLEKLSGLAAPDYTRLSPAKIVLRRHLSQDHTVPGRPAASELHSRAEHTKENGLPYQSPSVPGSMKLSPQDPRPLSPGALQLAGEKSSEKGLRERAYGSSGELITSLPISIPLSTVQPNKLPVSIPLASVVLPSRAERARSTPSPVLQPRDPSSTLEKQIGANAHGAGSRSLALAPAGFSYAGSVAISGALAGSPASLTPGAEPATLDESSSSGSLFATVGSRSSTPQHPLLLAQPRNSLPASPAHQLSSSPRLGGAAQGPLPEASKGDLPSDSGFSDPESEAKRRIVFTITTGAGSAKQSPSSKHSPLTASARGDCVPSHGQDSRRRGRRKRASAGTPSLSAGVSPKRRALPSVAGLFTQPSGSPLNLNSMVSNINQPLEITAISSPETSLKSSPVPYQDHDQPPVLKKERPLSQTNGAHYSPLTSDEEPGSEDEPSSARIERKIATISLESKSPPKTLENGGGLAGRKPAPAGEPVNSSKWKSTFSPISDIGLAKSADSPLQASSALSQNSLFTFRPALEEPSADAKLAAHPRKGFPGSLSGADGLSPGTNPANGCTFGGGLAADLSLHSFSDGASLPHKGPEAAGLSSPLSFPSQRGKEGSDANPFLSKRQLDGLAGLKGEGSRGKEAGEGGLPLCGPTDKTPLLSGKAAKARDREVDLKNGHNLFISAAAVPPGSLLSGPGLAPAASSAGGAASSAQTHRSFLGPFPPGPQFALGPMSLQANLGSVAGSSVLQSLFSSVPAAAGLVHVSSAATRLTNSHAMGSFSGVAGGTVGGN

**Q.** With `CC(C)(C)OC(=O)N1CCC(CCNc2ncnc3c2ncn3[C@@H]2O[C@H](CO)[C@@H](O)[C@H]2O)CC1` as the compound, how does the inhibition read?
**A.** inactive

**Q.** Which inhibition does the source give for `OC[C@H]1O[C@@H](n2cnc3c(NCCCc4ccc(O)cc4)ncnc32)[C@H](O)[C@@H]1O` here?
**A.** inactive

**Q.** With `CC(C)(C)OC(=O)N1CCC(CCCNc2ncnc3c2ncn3[C@@H]2O[C@H](CO)[C@@H](O)[C@H]2O)CC1` as the compound, how does the inhibition read?
**A.** inactive
